Assay results taken from ChEMBL document CHEMBL1145176, “Somatostatin receptor 1 selective analogues: 2. N(alpha)-Methylated scan” (J Med Chem, 2005).
Where “and” joins values, the source holds several entries; their conditions need not be identical. Equal entries are not always repeated.

Key:
CHO-K1 [1] = test: Inhibition of forskolin-stimulated cAMP accumulation in CCL39 cells; assay type: functional, Cricetulus griseus
Procedure, shortened: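 CCL39 cells stably expressing human sst1 were seeded at 2 × 10^4 cells/well on poly-D-lysine plates and grown 24 h. Cells were preincubated 30 min at 37 °C with 0.5 mM IBMX, then exposed 30 min at 37 °C to IBMX ± 7.5 µM forskolin plus graded compound concentrations. Lysate cAMP was read by scintillation proximity assay and expressed as % forskolin-stimulated level. EC50 came from three independent experiments in triplicate, with SRIF-28 as positive control.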

CHO-K1 [2] = test: Concentration for inhibition of forskolin-stimulated cAMP accumulation in CCL39 cells; assay type: functional, cell-based, Cricetulus griseus
Procedure, shortened: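 CCL39 cells stably expressing human sst1, seeded in poly-D-lysine-coated 96-well plates at 2 × 10^4 cells/well, grown 24 h. Preincubated 30 min at 37 °C in medium with 0.5 mM IBMX, then 30 min at 37 °C with 0.5 mM IBMX, 7.5 µM forskolin and varying peptide concentrations. Lysed; cAMP measured by scintillation proximity assay. Three independent experiments in triplicate; EC50 from concentration-response curves.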

Compound | Inhibition (CHO-K1 [1]) | EC50 (CHO-K1 [2])
CSCC[C@H](NC(=O)[C@H](C)NC(=O)[C@@H]1CCCN1C(=O)[C@H](CC(N)=O)NC(=O)[C@H](CO)NC(=O)[C@H](CC(N)=O)NC(=O)[C@H](C)NC(=O)[C@@H](N)CO)C(=O)N[C@@H](C)C(=O)N1CCC[C@H]1C(=O)N[C@@H](CCCNC(=N)N)C(=O)N[C@@H](CCC(=O)O)C(=O)N[C@@H](CCCNC(=N)N)C(=O)N[C@@H](CCCCN)C(=O)N[C@@H](C)C(=O)NCC(=O)N[C@H]1CSSC[C@@H](C(=O)O)NC(=O)[C@H](CO)NC(=O)[C@H]([C@@H](C)O)NC(=O)[C@H](Cc2ccccc2)NC(=O)[C@H]([C@@H](C)O)NC(=O)[C@H](CCCCN)NC(=O)[C@H](Cc2c[nH]c3ccccc23)NC(=O)[C@H](Cc2ccccc2)NC(=O)[C@H](Cc2ccccc2)NC(=O)[C@H](CC(N)=O)NC(=O)[C@H](CCCCN)NC1=O [listing 1 of 2 here] | >81% and >49% | –
CSCC[C@H](NC(=O)[C@H](C)NC(=O)[C@@H]1CCCN1C(=O)[C@H](CC(N)=O)NC(=O)[C@H](CO)NC(=O)[C@H](CC(N)=O)NC(=O)[C@H](C)NC(=O)[C@@H](N)CO)C(=O)N[C@@H](C)C(=O)N1CCC[C@H]1C(=O)N[C@@H](CCCNC(=N)N)C(=O)N[C@@H](CCC(=O)O)C(=O)N[C@@H](CCCNC(=N)N)C(=O)N[C@@H](CCCCN)C(=O)N[C@@H](C)C(=O)NCC(=O)N[C@H]1CSSC[C@@H](C(=O)O)NC(=O)[C@H](CO)NC(=O)[C@H]([C@@H](C)O)NC(=O)[C@H](Cc2ccccc2)NC(=O)[C@H]([C@@H](C)O)NC(=O)[C@H](CCCCN)NC(=O)[C@H](Cc2c[nH]c3ccccc23)NC(=O)[C@H](Cc2ccccc2)NC(=O)[C@H](Cc2ccccc2)NC(=O)[C@H](CC(N)=O)NC(=O)[C@H](CCCCN)NC1=O [listing 2 of 2 here] | – | 180 pM and 770 pM
